Measured values from paper PMC6543826 (Bioorganic chemistry, 2018).
Several values for one entry are separate records, joined by “and”; a condition that tells them apart may be missing. Identical values can stand only once. Like-named read-outs stand apart in the source and are kept apart here. One block for each molecule: values may come before it.

Assays:
[1] = molecular target: ERK2 (Rattus norvegicus, UniProt P63086); assay: in vitro radioactive kinase assay, Ets-1 phosphorylation by ERK2; assay type: biochemical; settings: 100 μM ATP /10mM Ets-1
ERK2, sequence (P63086 whole entry): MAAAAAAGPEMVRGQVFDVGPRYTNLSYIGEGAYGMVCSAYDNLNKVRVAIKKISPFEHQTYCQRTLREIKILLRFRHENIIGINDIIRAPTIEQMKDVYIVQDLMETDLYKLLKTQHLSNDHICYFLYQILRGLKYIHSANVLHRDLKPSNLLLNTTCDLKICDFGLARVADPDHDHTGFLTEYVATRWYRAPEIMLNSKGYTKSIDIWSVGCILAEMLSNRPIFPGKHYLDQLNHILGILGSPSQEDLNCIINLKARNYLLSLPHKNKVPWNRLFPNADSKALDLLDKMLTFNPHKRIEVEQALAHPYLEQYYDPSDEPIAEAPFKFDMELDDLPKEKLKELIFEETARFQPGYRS
Outline: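 Activated rat ERK2 (2 nM) was tested with His-Ets-1 (1–138) at 28–30 °C in HEPES pH 7.5 buffer with 11 mM MgCl2, BSA and 5% DMSO. Reactions were started with [γ-32P]ATP (10 or 100 μM).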

[2] = test system: NCI-60 panel of tumor cell lines; settings: for Average G%: average over tested NCI-60 cell lines, 10^−5 M (10 μM), 48 h
[3] = test system: MDA-MB-468; assay: cells; assay type: cell-based; settings: MDA-MB-468, 10^−5 M, 48 h
[4] = test system: SN12C; assay: cells; assay type: cell-based; settings: 10^−5 M, 48 h
[5] = test system: A498; assay: NCI-60 SRB screen, Renal cancer; assay type: cell-based, human; settings: A498, 10^−5 M, 48 h
[6] = test system: M14; assay: cells; assay type: cell-based; settings: M14, 10^−5 M, 48 h
[7] = test system: UO-31; assay: cells; assay type: cell-based; settings: UO-31, 10^−5 M, 48 h
[8] = test system: SNB-75; assay: cells; assay type: cell-based; settings: SNB-75, 10^−5 M, 48 h
[9] = test system: UACC-62; assay: cells; assay type: cell-based; settings: UACC-62, 10^−5 M, 48 h
[10] = test system: SK-OV-3; assay: cells; assay type: cell-based; settings: SK-OV-3, 10^−5 M, 48 h
[11] = test system: RPMI-8226; assay: cells; assay type: cell-based; settings: RPMI-8226, 10^−5 M, 48 h
[12] = test system: NCI-H460; assay: cells; assay type: cell-based; settings: NCI-H460, 10^−5 M, 48 h
[13] = test system: IGROV1; assay: cells; assay type: cell-based; settings: IGROV1, 10^−5 M, 48 h
[14] = test system: HOP-92; assay: cells; assay type: cell-based; settings: HOP-92, 10^−5 M, 48 h
[15] = test system: SK-MEL-2; assay: cells; assay type: cell-based; settings: SK-MEL-2, 10^−5 M, 48 h
[16] = test system: SK-MEL-5; assay: cells; assay type: cell-based; settings: SK-MEL-5, 10^−5 M, 48 h
[17] = test system: OVCAR-4; assay: cells; assay type: cell-based; settings: OVCAR-4, 10^−5 M, 48 h
[18] = test system: HT29; assay: cells; assay type: cell-based; settings: HT29, 10^−5 M, 48 h
[19] = test system: SNB-19; assay: cells; assay type: cell-based; settings: SNB-19, 10^−5 M, 48 h
[20] = test system: ACHN; assay: cells; assay type: cell-based; settings: 10^−5 M, 48 h
[21] = test system: NCI-H23; assay: cells; assay type: cell-based; settings: NCI-H23, 10^−5 M, 48 h
[22] = test system: NCI-H522; assay: cells; assay type: cell-based; settings: NCI-H522, 10^−5 M, 48 h
[23] = test system: NCI-H226; assay: cells; assay type: cell-based; settings: NCI-H226, 10^−5 M, 48 h
[24] = test system: MCF7; assay: cells; assay type: cell-based; settings: MCF7, 10^−5 M, 48 h
[25] = test system: A549/ATCC; assay: cells; assay type: cell-based; settings: A549/ATCC, 10^−5 M, 48 h
[26] = test system: SK-MEL-28; assay: cells; assay type: cell-based; settings: SK-MEL-28, 10^−5 M, 48 h
[27] = test system: MDA-MB-435; assay: cells; assay type: cell-based; settings: MDA-MB-435, 10^−5 M, 48 h
[28] = test system: MALME-3M; assay: cells; assay type: cell-based; settings: MALME-3M, 10^−5 M, 48 h
[29] = test system: U251; assay: cells; assay type: cell-based; settings: U251, 10^−5 M, 48 h
[30] = test system: HCT-15; assay: cells; assay type: cell-based; settings: HCT-15, 10^−5 M, 48 h
[31] = test system: HCT-116; assay: cells; assay type: cell-based; settings: HCT-116, 10^−5 M, 48 h
[32] = test system: HOP-62; assay: cells; assay type: cell-based; settings: HOP-62, 10^−5 M, 48 h
[33] = test system: OVCAR-8; assay: cells; assay type: cell-based; settings: OVCAR-8, 10^−5 M, 48 h
[34] = test system: CCRF-CEM; assay: cells; assay type: cell-based; settings: 10^−5 M, 48 h
[35] = test system: OVCAR-3; assay: cells; assay type: cell-based; settings: OVCAR-3, 10^−5 M, 48 h
[36] = test system: PC-3; assay: cells; assay type: cell-based; settings: PC-3, 10^−5 M, 48 h
[37] = test system: OVCAR-5; assay: cells; assay type: cell-based; settings: OVCAR-5, 10^−5 M, 48 h
[38] = test system: MOLT-4; assay: cells; assay type: cell-based; settings: MOLT-4, 10^−5 M, 48 h
[39] = test system: KM 12; assay: cells; assay type: cell-based; settings: KM 12, 10^−5 M, 48 h
[40] = test system: EKVX; assay: NCI-60 SRB screen, Non-small cell lung cancer; assay type: cell-based, human; settings: 10^−5 M, 48 h
[41] = test system: RXF 393; assay: cells; assay type: cell-based; settings: RXF 393, 10^−5 M, 48 h
[42] = test system: SF-539; assay: cells; assay type: cell-based; settings: SF-539, 10^−5 M, 48 h
[43] = test system: LOX IMVI; assay: cells; assay type: cell-based; settings: 10^−5 M, 48 h
[44] = test system: T-47D; assay: cells; assay type: cell-based; settings: T-47D, 10^−5 M, 48 h
[45] = test system: BT-549; assay: cells; assay type: cell-based; settings: BT-549, 10^−5 M, 48 h
[46] = test system: HCC-2998; assay: cells; assay type: cell-based; settings: HCC-2998, 10^−5 M, 48 h
[47] = test system: SF-268; assay: cells; assay type: cell-based; settings: SF-268, 10^−5 M, 48 h
[48] = test system: SW-620; assay: cells; assay type: cell-based; settings: SW-620, 10^−5 M, 48 h
[49] = test system: DU-145; assay: cells; assay type: cell-based; settings: DU-145, 10^−5 M, 48 h
[50] = test system: K-562; assay: cells; assay type: cell-based; settings: K-562, 10^−5 M, 48 h
[51] = test system: NCI-H322M; assay: cells; assay type: cell-based; settings: 10^−5 M, 48 h
[52] = test system: SF-295; assay: cells; assay type: cell-based; settings: SF-295, 10^−5 M, 48 h
[53] = test system: SR; assay: cells; assay type: cell-based; settings: 10^−5 M, 48 h
[54] = test system: HL-60 (TB); assay: cells; assay type: cell-based; settings: HL-60(TB), 10^−5 M, 48 h
[55] = ERK2 IC50 at 100 μM ATP /10mM Ets-1, Table 4

- IC50 [1, 55]: > 100 µM
Compound: O=C1c2ccccc2C(=O)c2c1oc1c2c(=O)[nH]c2ccc(Br)cc21 [3c, 2-Bromonaphtho[2′,3′:4,5]furo[3,2-c]quinoline-6,7,12(5H)-trione]

- IC50 [1, 55]: 59 ± 8.2 µM
Compound: Cc1ccc2[nH]c(=O)c3c4c(oc3c2c1)C(=O)c1ccccc1C4=O [3d, 2-Methylnaphtho[2′,3′:4,5]furo[3,2-c]quinoline-6,7,12(5H)-trione]

Compound: Cn1c(=O)c2c3c(oc2c2ccccc21)C(=O)c1ccccc1C3=O [3e, 5-Methylnaphtho[2′,3′:4,5]furo[3,2-c]quinoline-6,7,12(5H)-trione]
- NCI Cytotoxicity Screening Average G% ([2]; Table 4, 10 μM one-dose screen): 74%
- Average G% [2]: 74% and 74.32%
- Growth percent (G%) [3]: −9.91%
- Growth percent (G%) [4]: 81.84%
- Growth percent (G%) [5]: 93.29%
- Growth percent (G%) [6]: 85.59%
- Growth percent (G%) [7]: 54.76%
- Growth percent (G%) [8]: 64.39%
- Growth percent (G%) [9]: 77.03%
- Growth percent (G%) [10]: 93.55%
- Growth percent (G%) [11]: 51.06%
- Growth percent (G%) [12]: 78.50%
- Growth percent (G%) [13]: 68.65%
- Growth percent (G%) [14]: 100.92%
- Growth percent (G%) [15]: 92.64%
- Growth percent (G%) [16]: 76.95%
- Growth percent (G%) [17]: 4.38%
- Growth percent (G%) [18]: 73.69%
- Growth percent (G%) [19]: 93.29%
- Growth percent (G%) [20]: 75.49%
- Growth percent (G%) [21]: 78.33%
- Growth percent (G%) [22]: 50.55%
- Growth percent (G%) [23]: 73.22%
- Growth percent (G%) [24]: 68.38%
- Growth percent (G%) [25]: 81.67%
- Growth percent (G%) [26]: 111.89%
- Growth percent (G%) [27]: 103.73%
- Growth percent (G%) [28]: 113.45%
- Growth percent (G%) [29]: 90.22%
- Growth percent (G%) [30]: 85.01%
- Growth percent (G%) [31]: 71.69%
- Growth percent (G%) [32]: 81.77%
- Growth percent (G%) [33]: 85.32%
- Growth percent (G%) [34]: 19.07%
- Growth percent (G%) [35]: 21.58%
- Growth percent (G%) [36]: 64.38%
- Growth percent (G%) [37]: 119.92%
- Growth percent (G%) [38]: 2.39%
- Growth percent (G%) [39]: 91.54%
- Growth percent (G%) [40]: 70.67%
- Growth percent (G%) [41]: 100.91%
- Growth percent (G%) [42]: 97.17%
- IC50 [1, 55]: 21 ± 5.6 µM
- Growth percent (G%) [43]: 76.59%
- Growth percent (G%) [44]: 9.70%
- Growth percent (G%) [45]: 77.38%
- Growth percent (G%) [46]: 101.82%
- Growth percent (G%) [47]: 95.35%
- Growth percent (G%) [48]: 86.24%
- Growth percent (G%) [49]: 90.97%
- Growth percent (G%) [50]: 68.79%
- Growth percent (G%) [51]: 96.16%

Compound: CCn1c(=O)c2c(=O)c3c4c(oc3oc2c2ccccc21)C(=O)c1ccccc1C4=O [5b, 5-Ethyl-5H-naphthalen[2″,3″:4′,5′]furo[3′,2′:4′,5,6]pyrano[3,2-c]quinoline-6,7,8,13-tetraone]
- Average G% [2]: 65.81%
- Growth percent (G%) [3]: −9.96%
- Growth percent (G%) [4]: 106.07%
- Growth percent (G%) [6]: 89.81%
- Growth percent (G%) [7]: 112.5%
- Growth percent (G%) [8]: 119.73%
- Growth percent (G%) [9]: 63.95%
- Growth percent (G%) [10]: 102.05%
- Growth percent (G%) [11]: 33.49%
- Growth percent (G%) [12]: 83.68%
- Growth percent (G%) [13]: 68.31%
- Growth percent (G%) [14]: 50.81%
- Growth percent (G%) [15]: 79.89%
- Growth percent (G%) [16]: 67.42%
- Growth percent (G%) [17]: −99.52%
- Growth percent (G%) [18]: 63.02%
- Growth percent (G%) [19]: 90.17%
- Growth percent (G%) [20]: 79.61%
- Growth percent (G%) [21]: 66.79%
- Growth percent (G%) [22]: 65.5%
- Growth percent (G%) [23]: 99.44%
- Growth percent (G%) [24]: 92.37%
- Growth percent (G%) [52]: 95.07%
- Growth percent (G%) [25]: 82.36%
- Growth percent (G%) [26]: 106.96%
- Growth percent (G%) [27]: 95.88%
- Growth percent (G%) [28]: 112.5%
- Growth percent (G%) [29]: 57.67%
- Growth percent (G%) [30]: 79.63%
- Growth percent (G%) [31]: 34.6%
- Growth percent (G%) [32]: 80.29%
- Growth percent (G%) [33]: 10.25%
- Growth percent (G%) [34]: 2.47%
- Growth percent (G%) [35]: −16.31%
- Growth percent (G%) [36]: 81.82%
- Growth percent (G%) [37]: 117.77%
- Growth percent (G%) [38]: −24.49%
- Growth percent (G%) [39]: 86.61%
- Growth percent (G%) [53]: 80.76%
- Growth percent (G%) [41]: 72.63%
- Growth percent (G%) [42]: 89.92%
- IC50 ([1]; read-out: ERK2 IC50 at 100 μM ATP /10mM Ets-1, Table 4): 8.3 ± 1.5 µM
- Growth percent (G%) [43]: 32.39%
- Growth percent (G%) [54]: −18.8%
- Growth percent (G%) [44]: 85.06%
- Growth percent (G%) [45]: 93.67%
- Growth percent (G%) [46]: 100.59%
- Growth percent (G%) [47]: 84.32%
- Growth percent (G%) [48]: 73.47%
- Growth percent (G%) [49]: 42.4%
- Growth percent (G%) [50]: 28.57%
- Growth percent (G%) [51]: 97.72%
